Measurements as given in ChEMBL document CHEMBL4325901, “Novel multitarget-directed ligands targeting acetylcholinesterase and σ1 receptors as lead compounds for treatment of Alzheimer's disease: Synthesis, evaluation, and structural characterization of their complexes with acetylcholinesterase” (Eur J Med Chem, 2019).
The source made the active and inactive calls. The calls are words filed in the database; no cut-off is given here.

How the values were obtained:
[1] = target: T1, 5-hydroxytryptamine receptor 4 (Homo sapiens, UniProt Q13639); test: Displacement of [3H]-GR113808 from recombinant human 5-HT4BR expressed in membranes at 1 uM after 60 mins relative to control
T1 sequence (Q13639 whole entry): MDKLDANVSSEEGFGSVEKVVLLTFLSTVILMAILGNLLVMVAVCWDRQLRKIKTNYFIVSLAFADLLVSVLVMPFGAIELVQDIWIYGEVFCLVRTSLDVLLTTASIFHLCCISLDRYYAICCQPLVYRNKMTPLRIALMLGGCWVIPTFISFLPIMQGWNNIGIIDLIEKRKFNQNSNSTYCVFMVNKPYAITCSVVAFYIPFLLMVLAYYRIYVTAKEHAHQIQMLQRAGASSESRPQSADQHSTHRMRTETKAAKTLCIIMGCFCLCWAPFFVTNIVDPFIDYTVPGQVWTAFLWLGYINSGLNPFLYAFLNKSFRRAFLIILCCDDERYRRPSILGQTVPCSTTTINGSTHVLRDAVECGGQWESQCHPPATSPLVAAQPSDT
Procedure, shortened: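 Crude membranes from a stable recombinant cell line expressing 5-HT4B were incubated in duplicate at 25 °C for 60 min with compound at 10^-6 or 10^-8 M and 0.2 nM [3H]-GR113808 in 25 mM Tris, pH 7.4. They were filtered through polyethylenimine-presoaked GF/C filters and washed three times with ice-cold Tris. Nonspecific binding was defined with serotonin.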

Acetylcholinesterase [2] = target: T2, Acetylcholinesterase (Homo sapiens, UniProt P22303); test: Inhibition of human erythrocytes AChE using acetylthiocholine iodide as substrate preincubated for 5 mins followed by substrate addition measured at 1 min time interval for 10 mins by Ellman's method
T2 sequence (P22303 whole entry): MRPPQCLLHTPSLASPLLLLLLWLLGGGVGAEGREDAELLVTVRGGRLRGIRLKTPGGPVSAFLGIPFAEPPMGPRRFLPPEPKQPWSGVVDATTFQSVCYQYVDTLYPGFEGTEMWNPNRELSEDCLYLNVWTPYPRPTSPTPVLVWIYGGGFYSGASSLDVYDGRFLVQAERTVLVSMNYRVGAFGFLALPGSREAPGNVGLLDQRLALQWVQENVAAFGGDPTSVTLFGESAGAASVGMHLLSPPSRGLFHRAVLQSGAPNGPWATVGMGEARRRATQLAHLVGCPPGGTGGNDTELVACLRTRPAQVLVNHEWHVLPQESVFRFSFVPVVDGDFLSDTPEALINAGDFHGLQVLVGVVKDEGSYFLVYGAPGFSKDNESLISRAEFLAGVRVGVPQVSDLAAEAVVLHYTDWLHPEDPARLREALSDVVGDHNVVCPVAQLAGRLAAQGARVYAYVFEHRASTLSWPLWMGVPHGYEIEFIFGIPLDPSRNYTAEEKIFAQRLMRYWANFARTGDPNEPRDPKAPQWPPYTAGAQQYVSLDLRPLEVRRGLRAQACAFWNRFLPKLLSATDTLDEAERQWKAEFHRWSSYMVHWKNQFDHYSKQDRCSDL

[3] = target: T1, 5-hydroxytryptamine receptor 4; test: Displacement of [3H]-GR113808 from recombinant human 5-HT4BR expressed in membranes after 60 mins
[4] = target: Sigma non-opioid intracellular receptor 1 (Homo sapiens, UniProt Q99720); test: Displacement of [3H]-(+)-pentazocine from sigma-1 receptor in human Jurkat cell membranes after 2 hrs by liquid scintillation counting method
Sequence of Sigma non-opioid intracellular receptor 1 (Q99720 whole entry): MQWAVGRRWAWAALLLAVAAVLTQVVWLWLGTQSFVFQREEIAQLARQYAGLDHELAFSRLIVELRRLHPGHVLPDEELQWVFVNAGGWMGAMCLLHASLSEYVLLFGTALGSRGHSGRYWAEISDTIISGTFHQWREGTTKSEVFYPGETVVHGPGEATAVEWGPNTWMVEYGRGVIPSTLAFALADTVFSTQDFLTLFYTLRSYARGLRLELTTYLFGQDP

[5] = target: T1, 5-hydroxytryptamine receptor 4; test: Agonist activity at 5-HT4R (unknown origin) expressed in CHO cells assessed as intracellular cAMP accumulation after 15 mins by radio-immunoassay; assay type: functional, cell-based
Procedure, shortened: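 Stably transfected CHO cells grown to confluence, serum-starved 4 h, then preincubated 15 min in serum-free medium with 5 mM theophylline, 10 mM pargyline and […] to block endogenous 5-HT1B receptors. 5-HT or test compound added for a further 15 min. Stopped with ice-cold ethanol, 30 min at room temperature, ethanol fraction dried, cAMP quantified by competitive radioimmunoassay.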

Acetylcholinesterase [6] = target: T2, Acetylcholinesterase; test: Non-competitive inhibition of human erythrocytes AChE up to 1 uM using varying levels of acetylthiocholine iodide substrate preincubated for 5 mins followed by substrate addition measured at 1 min time interval for 10 mins by Lineweaver-Burk plot analysis
[7] = target: T1, 5-hydroxytryptamine receptor 4; test: Antagonist activity at 5-HT4R (unknown origin) expressed in CHO cells assessed as reduction in intracellular cAMP accumulation after 15 mins by radio-immunoassay; assay type: functional, cell-based
Mus musculus [8] = test: Cognition enhancing effect in Swiss mouse assessed as protection against dizocilpine-induced spatial memory impairment by measuring spontaneous alternation performance at 0.1 to 1 mg/kg, ip pretreated for 10 mins followed by dizocilpine treatment and measured after 20 mins by Y-maze test; assay type: functional, organism-based
Procedure, shortened: (§1)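 Male Swiss mice, 6 weeks, 32 g, groups of 12e16. Compounds dissolved in 10% DMSO in saline, diluted in saline; vehicle 2% DMSO in saline. Given IP 10 min before dizocilpine 0.15 mg/kg IP, 20 min before Y-maze session (alternation % and arm entries) or passive-avoidance training (footshock 3 s on entering dark compartment; step-through latency).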

Mus musculus [9] = test: Cognition enhancing effect in Swiss mouse assessed as protection against dizocilpine-induced long term non-spatial memory impairment by measuring increase in step-through latency at 0.1 mg/kg, ip pretreated for 10 mins followed by dizocilpine treatment and measured after 20 mins by passive avoidance test relative to control; assay type: functional; procedure, shortened: as §1

SMILES	inhibition [1]	IC50 (Acetylcholinesterase [2])	Ki [3]	Ki [4]	further results
O=C(CCC1CCN(CC2CCCC2)CC1)c1ccc2[nH]ccc2c1	100%	0.094 µM	0.025 µM		
CCCCN1CCC(CCC(=O)c2cc(Cl)c(N)cc2OC)CC1	100%				
COc1c(C(=O)CCC2CCN(CC3CCCCC3)CC2)cc(Cl)c2c1ccn2C		0.0844 µM			
COc1cc2c(cc1OC)C(=O)C(CC1CCN(Cc3ccccc3)CC1)C2 (centres undefined)	10%				
O=C(CCC1CCN(CC2CCCCC2)CC1)c1ccc2c(ccn2Cc2ccccc2)c1	42%	0.133 µM			
COc1cc(N)c(Cl)cc1C(=O)CCC1CCN(CC2CCCCC2)CC1				0.051 µM	Activity [5]: Active
COc1c(C(=O)CCC2CCN(Cc3ccccc3)CC2)cc(Cl)c2[nH]c([Si](C)(C)C)cc12	62%	0.275 µM			
COc1c(C(=O)CCC2CCN(CC3CCCCC3)CC2)ccc2[nH]ccc12	100%	0.04 µM	0.051 µM		
COc1c(C(=O)CCC2CCN(CC3CCCCC3)CC2)cc(Cl)c2c1ccn2Cc1ccccc1		0.261 µM			
COc1c(C(=O)CCC2CCN(CC3CCCCC3)CC2)cc(Cl)c2[nH]ccc12	100%	0.0914 µM	0.0409 µM	0.0051 µM	inhibition (Acetylcholinesterase [6]): Active; inhibition [7]: Active
O=C(CCC1CCN(Cc2ccccc2)CC1)c1ccc2[nH]ccc2c1	90%	0.0133 µM	0.169 µM	0.0033 µM	
COc1c(C(=O)CCC2CCN(Cc3ccccc3)CC2)cc(Cl)c2[nH]ccc12	96%	0.0204 µM	0.15 µM	0.0057 µM	
O=C(CCC1CCN(CC2CCCCC2)CC1)c1cc(Cl)c2[nH]ccc2c1	100%	0.0288 µM	0.0375 µM	0.0051 µM	Activity (Mus musculus [8]): inactive; Activity (Mus musculus [9]): 40%
O=C(CCC1CCN(CC2CCCCC2)CC1)c1ccc2[nH]ccc2c1	100%	0.051 µM	0.0375 µM		
COc1c(C(=O)CCC2CCN(CC3CCCCC3)CC2)cc(Cl)c2c1ccn2S(=O)(=O)c1ccccc1	62%	0.559 µM			
CCCCN1CCC(CCC(=O)c2ccc3[nH]ccc3c2)CC1	97%	0.716 µM	0.0496 µM		
